ChEMBL document CHEMBL1126202, “Dual-action penems and carbapenems” (J Med Chem, 1992)

Key:
[1] = target: Penicillin-binding protein 4 (Staphylococcus aureus) (UniProt P72355); experiment: Concentration inhibiting [14C]- Penicillin G binding to Staphylococcus aureus ATCC 29213 Penicillin binding protein 4 41 kDa
Escherichia coli [2] = experiment: Minimum inhibitory concentration of the Penicillin G binding to Escherichia coli UB1005 PBPs.
Staphylococcus aureus [3] = experiment: Minimum inhibitory concentration to the Penicillin G binding to Staphylococcus aureus ATCC 29213 Penicillin binding protein
[4] = target: T1, Penicillin-binding protein 2b (Staphylococcus aureus) (UniProt Q9XDB3); experiment: Concentration inhibiting [14C]- Penicillin G binding to Staphylococcus aureus ATCC 29213 Penicillin binding protein 3, 85 kDa
T1 sequence (whole entry): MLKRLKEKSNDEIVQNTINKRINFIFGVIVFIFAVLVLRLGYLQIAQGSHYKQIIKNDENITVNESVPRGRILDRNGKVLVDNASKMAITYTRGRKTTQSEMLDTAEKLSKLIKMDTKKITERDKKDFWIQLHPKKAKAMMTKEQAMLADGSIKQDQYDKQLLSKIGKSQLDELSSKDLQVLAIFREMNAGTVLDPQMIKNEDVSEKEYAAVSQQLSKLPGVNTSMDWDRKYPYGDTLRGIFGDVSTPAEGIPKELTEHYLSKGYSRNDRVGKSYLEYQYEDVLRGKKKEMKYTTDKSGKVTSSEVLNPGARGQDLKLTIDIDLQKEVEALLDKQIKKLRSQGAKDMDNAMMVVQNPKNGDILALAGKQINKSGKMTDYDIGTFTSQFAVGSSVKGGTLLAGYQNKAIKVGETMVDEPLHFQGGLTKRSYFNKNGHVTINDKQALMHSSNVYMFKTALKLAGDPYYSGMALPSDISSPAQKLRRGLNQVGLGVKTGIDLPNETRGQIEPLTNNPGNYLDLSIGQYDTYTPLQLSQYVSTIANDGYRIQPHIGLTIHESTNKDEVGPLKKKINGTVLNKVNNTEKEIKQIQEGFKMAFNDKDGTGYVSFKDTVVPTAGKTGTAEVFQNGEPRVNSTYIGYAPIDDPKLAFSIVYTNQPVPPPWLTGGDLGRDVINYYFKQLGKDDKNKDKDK

Hathewaya histolytica = experiment: In vitro antibacterial activity against Clostridium histolyticum 503-86; type: functional
Staphylococcus aureus [5] = experiment: In vitro antibacterial activity against Staphylococcus aureus 753 (constitutive beta-lactamase producer); type: functional
Summary of the method: (§1)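 MIC was determined by agar dilution on Mueller-Hinton agar. Serial 2-fold aqueous dilutions were diluted 10-fold in agar to give final concentrations of 128 to 0.0156 μg/mL. Plates were inoculated by Steers replicator with overnight broth cultures diluted 100-fold.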

Klebsiella pneumoniae = experiment: In vitro antibacterial activity against Klebsiella pneumoniae A; type: functional; summary of the method: as §1
Escherichia coli [6] = experiment: Minimum inhibitory concentration inhibiting [14C]- Penicillin G binding to Escherichia coli UB1005 PBPs.
Streptococcus pneumoniae = experiment: In vitro antibacterial activity against Streptococcus pneumoniae 6301; type: functional
Summary of the method: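 Streptococcal MICs were determined by agar dilution on brain heart infusion agar supplemented with 20 units/mL bovine liver catalase. Final concentrations were 128 to 0.0156 μg/mL from 2-fold dilutions. Inocula were overnight broth cultures diluted 100-fold, applied by Steers replicator.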

Staphylococcus aureus [7] = experiment: Minimum inhibitory concentration to the compound inhibiting [14C]- Penicillin G binding to Staphylococcus aureus ATCC 29213 Penicillin binding protein
Serratia marcescens = experiment: In vitro antibacterial activity against Serratia marcescens SM (constitutive beta-lactamase producer); type: functional; summary of the method: as §1
Staphylococcus aureus [8] = experiment: Minimum inhibitory concentration to the Penicillin G binding to Staphylococcus aureus ATCC 29213 PBPs
[9] = tested on: Penicillin-binding protein 3 FtsI (Escherichia coli K-12); experiment: Concentration inhibiting [14C]- Penicillin G binding to Escherichia coli UB1005 PBP3 (penicillin binding protein) 60 kDa
Pseudomonas aeruginosa = experiment: In vitro antibacterial activity against Ps. aeruginosa 18SH (constitutive beta-lactamase producer); type: functional; summary of the method: as §1
Escherichia coli [10] = experiment: Minimum inhibitory concentration inhibiting [14C]- Penicillin G binding to Escherichia coli UB1005 PBPs

C[C@@H](O)[C@H]1C(=O)N2C(C(=O)[O-])=C(COC(=O)N3CCN(c4cc5c(cc4F)c(=O)c(C(=O)O)cn5C4CC4)CC3)S[C@H]12.[Na+]
IC90 [1]: 2 µg/mL
MIC (Escherichia coli [2]): 4 µg/mL
MIC (Staphylococcus aureus [3]): 0.25 µg/mL
IC90 [4]: 2 µg/mL

C[C@@H](O)[C@H]1C(=O)N2C(C(=O)[O-])=C(CO)S[C@H]12.[Na+]
MIC (Hathewaya histolytica): < 0.125 µg/mL
MIC (Staphylococcus aureus [5]): 1 µg/mL
MIC (Klebsiella pneumoniae): 4 µg/mL
MIC (Escherichia coli [6]): 4 µg/mL
MIC (Streptococcus pneumoniae): 0.125 µg/mL
MIC (Staphylococcus aureus [7]): 0.25 µg/mL
MIC (Serratia marcescens): 8 µg/mL

C[C@@H](O)[C@H]1C(=O)N2C(C(=O)[O-])=C(COC(=O)c3cn(CCF)c4c(F)c(N5CCN(C)CC5)c(F)cc4c3=O)S[C@H]12.[Na+]
MIC (Staphylococcus aureus [8]): 0.125 µg/mL
IC90 [9]: 30 µg/mL
MIC (Pseudomonas aeruginosa): 4 µg/mL
MIC (Escherichia coli [10]): 2 µg/mL
